Sampled rows, rich in hits. Any-hit rate of the full collection: about 1.5%.
Cneo AK release – Cryptococcus neoformans lysis via adenylate kinase release; C. neoformans lysis, adenylate kinase release luminescence, 4 h; normalised: neutral wells 0, clomiphene wells 100; lysis activity, % at 15 µM; 360,000 compounds, 0.2% hits; AID 651654;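 active = mean lysis activity across replicates of at least 80%, whatever share of replicates individually reach that level; inactive = mean lysis activity below 80%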
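Material – Cryptococcus neoformans yeast cells · Quantity – 5 × 10^6 yeast cells/mL · Buffer or medium – YPD medium · Compound – single dose · Timing – 4 h static compound exposure, 37 °C, read 1 h post-reagent · Signal – adenylate kinase release luminescence · Read-out basis – lysis from increased AK signal · Benchmarks – Clomiphene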
SUMO Mot1 rescue – inhibitors of SUMOylation pathway: yeast Mot1-301 growth rescue. S. cerevisiae Mot1-301 growth rescue, ATP luminescence, 38.5C; percent above DMSO median, 100 means doubled. growth rescue, % at 18.8 µM. 320,000 compounds, 1% hits;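 active = every valid replicate shows activation above 250% relative to neutral control wells; inactive = the rest, any valid replicate at or below 250%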;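 note: OY570 slx delta 5 strain wells were the positive control but not used for scaling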
C2C12 statin – protects C2C12 myotubes from simvastatin toxicity. ATP luminescence, 48 h; scaled: DMSO 0, geranylgeraniol control 100. rescue of ATP level, % at 7.49 µM. 330,000 compounds, 0.78% hits. AID 602340;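 active = mean ATP rescue above about 67%, or every replicate alone reaching that limit, limit read from the data, passing the limit was not always enough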;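 note: myotubes were challenged with 10 µM simvastatin during compound exposure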
Mot1 SUMO dose – SUMO pathway inhibitors in yeast Mot1-301 growth. 2,300 tested, under 10 active. S. cerevisiae Mot1-301 galactose growth, ATP luminescence, 24 h; -100 = growth of slx-deleted rescue strain. growth activity, percent, % at 42 µM. shares compounds with SUMO Mot1 rescue;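 active = Signal drops as the depositor expects, and the fitted half-maximal dose is no more than ten times the top valid tested dose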;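 note: more negative values mean stronger growth rescue toward the control strain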
The depositor's hits bear a star; x = not tested or not shown; + = active, no number.

SMILES	Cneo AK release	SUMO Mot1 rescue	C2C12 statin	Mot1 SUMO dose
COc1ccc(N=C2S/C(=C\c3ccco3)C(=O)N2CC(C)C)cc1	-1.1	-6.1	-7.1	x
O=c1c2ccccc2ncn1-c1ccc(Cl)cc1Cl	-1.9	747.2*	x	1.0
CCC1CCCCN1C(=O)CSc1nc2c([nH]c3ccccc32)c(=O)n1C (configuration not stated)	-0.2	631.1*	36.2	0.9
OC[C@H]1[C@H](c2ccc(-c3ccccc3)cc2)[C@H]2CN(CCC(F)(F)F)CCCCN21	2.1	x	x	x
Cc1nn2c(N3CCOCC3)cc(C(C)C)nc2c1-c1ccccc1	0.8	10.3	-4.8	x
CS(=O)(=O)N(CC(=O)N1CCN(c2ccccc2F)CC1)C1CCCCC1	-2.1	680.2*	-34.8	-0.1
COc1ccc(C(=O)O)cc1S(=O)(=O)NCCN(C)C	2.8	824.4*	2.4	0.1
CCc1nc2c(c(=O)[nH]1)C1(CCCC1)Cc1ccccc1-2	1.7	-10.9	-31.8	x
Cc1ccc(C)c(OCCCC(=O)N2CCOCC2)c1	2.7	688.8*	-0.8	1.3
C/C(=N\Nc1ccc2nncn2n1)c1ccccn1	0.4	66.6	x	x
O=S(=O)(N[C@@H]1CC[C@@H](CCn2cc(-c3ccccn3)nn2)O[C@H]1CO)c1cccc(F)c1	-0.9	x	-0.8	x
Fc1ccc2nc(C3CCN(Cc4nc(CC5CC5)no4)CC3)[nH]c2c1	x	459.6*	x	0.1
O=S(=O)(c1cnc[nH]1)N1CCN(c2ccc(Cl)cc2)CC1	0.4	-0.2	-2.8	x
CC(C)c1ccc(NC(=O)COc2ccc(S(=O)(=O)N3CCOCC3)cc2)cc1	0.6	x	4.0	x
O=C(/C=C/NNC(=O)c1ccc(Br)cc1)c1ccccc1	1.8	399.3*	12.1	1.4
CN(C)CC(=O)Nc1ccc2c(c1)[C@@H]1C[C@@H](CC(=O)NC3CCCC3)O[C@@H](CO)[C@@H]1O2	-2.2	x	-1.8	x
C[C@@H]1CN([C@@H](C)CO)C(=O)c2cccc(NC(=O)c3ccncc3)c2O[C@@H]1CN(C)Cc1ccc(C(=O)Nc2ccccc2N)cc1	0.2	x	x	x
CCCNC(=O)N(C)C[C@H]1Oc2ncc(C#CC3CC3)cc2C(=O)N([C@H](C)CO)C[C@@H]1C	-8.7	x	27.7	x
C[C@H](O)C#Cc1ccc2c(c1)O[C@@H](CN(C)C(=O)c1ccncc1)[C@H](C)CN([C@H](C)CO)S2(=O)=O	0.4	x	13.6	x
CO[C@H]1CN(C)C(=O)c2cc(NC(=O)Nc3ccc(Cl)c(Cl)c3)ccc2OC[C@H](C)NC[C@H]1C	-2.3	x	-31.1	x
O=c1c2ccccc2nc(COc2ccccc2)n1/N=C/c1cn[nH]c1-c1ccccc1	0.0	647.1*	-6.2	-0.7
COc1ccc(NC(=O)Nc2ccc3c(c2)C(=O)N(C)C[C@@H](OC)[C@H](C)CN[C@H](C)CO3)cc1	-1.1	x	-7.2	x
Cc1ccccc1Nc1c([N+](=O)[O-])ccc2c1=NC1(CCCCC1)N=2	6.2	768.1*	x	-0.2
CCC(=O)N(C)C[C@H]1Oc2ncc(C#CCC(C)C)cc2C(=O)N([C@H](C)CO)C[C@@H]1C	-0.7	x	0.8	x
Cc1ccc(C)c(Nc2c([N+](=O)[O-])ccc3nonc23)c1	0.9	11.0	15.6	x
SMILES	Cneo AK release	SUMO Mot1 rescue	C2C12 statin	Mot1 SUMO dose
Cn1ncc([N+](=O)[O-])c1C(=O)Nc1ccn(Cc2ccccc2F)n1	-6.1	-1.7	1.8	x
CCC(C)[C@H](NC(=O)NCc1ccccc1)C(=O)O (some centres not stated)	-0.6	-13.7	5.3	x
O=C1NC(Cc2c[nH]c3ccccc23)C(=O)N1Cc1ccc(CN2C(=O)NC(Cc3c[nH]c4ccccc34)C2=O)cc1 (configuration not stated)	19.1	571.5*	-23.0	1.0
Cc1cc(C(=O)Nc2ccc3c(c2)C(=O)N(C)[C@@H]2CC[C@H](CC(=O)NCC(F)(F)F)O[C@@H]2CO3)no1	-6.8	x	-16.2	x
Cc1ccc(S(=O)(=O)N(C)C[C@H]2OCCCC[C@@H](C)Oc3ccc(NC(=O)Nc4cccc5ccccc45)cc3C(=O)N([C@@H](C)CO)C[C@@H]2C)cc1	0.4	x	x	x
COc1ccc(-c2cnc3c(c2)C(=O)N([C@H](C)CO)C[C@@H](C)[C@H](CN(C)C)O3)cc1	1.7	x	19.1	x
N#C/C(=C\c1ccc(N2CCOCC2)o1)C(=O)Nc1ccc(O)cc1	-5.8	165.9	x	x
COc1ccc(S(=O)(=O)N(C)C[C@@H]2Oc3ccc(NC(=O)Nc4ccc5c(c4)OCO5)cc3C(=O)N([C@H](C)CO)C[C@@H]2C)cc1	-0.5	x	x	x
Cc1cc(C)nc(/N=c2/ssnc2Cl)c1	-4.5	1.7	30.3	x
CC(C)(C)C(=O)NC1(C(F)(F)F)NC(=O)N(c2ccccc2F)C1=O (configuration not stated)	x	482.9*	-4.6	0.5
CCOc1ccccc1/C=N\Nc1cnn(Cc2ccccc2)c(=O)c1Cl	x	+	x	0.1
O=C(C[C@@H]1C=C[C@H](NC(=O)c2cccnc2)[C@@H](CO)O1)NCc1ccc(Cl)c(Cl)c1	1.2	x	7.4	x
COc1ccc(C(=O)Nc2nccs2)cc1OC	0.9	21.8	-1.7	x
CO[C@H]1CN(C)C(=O)c2ccc(NC(=O)C3CC3)cc2OC[C@H](C)N(C(=O)c2ccccn2)C[C@H]1C	0.7	x	0.5	x
COc1ccc(-c2ccc3c(c2)[C@H]2[C@H](CCN2C(=O)Cc2cccnc2)[C@@H](CO)N3C)cc1	-6.3	x	28.9	x
O=c1c2ccccc2nc(SCc2nnc(-c3ccccc3)o2)n1-c1ccc(F)cc1F	-1.2	465.9*	x	0.0
c1coc(CNc2ncnc3[nH]ncc23)c1	5.1	21.8	0.5	x
Cn1c(=O)[nH]c(=O)c2c1nc(NCCN)n2CCOc1ccccc1	2.8	460.6*	-0.1	-0.7
Cc1nc(NCCN2CCOCC2)c2nnn(Cc3c(F)cccc3Cl)c2n1	0.7	629.0*	0.9	-0.3
C[C@@H]1CN([C@@H](C)CO)C(=O)Cc2cc(NS(=O)(=O)c3ccc(Cl)cc3)ccc2O[C@H]1CN(C)C(=O)Nc1ccc2c(c1)OCO2	x	x	13.1	x
CCCN(C)C[C@H]1OCCCC[C@@H](C)Oc2ccc(NC(=O)c3ccccc3)cc2C(=O)N([C@@H](C)CO)C[C@H]1C	x	x	24.5	x
CC(=O)C(C(c1ccccc1)c1c[nH]c2ccccc12)[N+](=O)[O-] (configuration not stated)	-1.7	402.1*	-9.2	-0.8
COc1cc(-c2nnc(SCC#CCO)o2)cc(OC)c1OC	1.1	966.6*	114.4*	0.6
C=CCn1c(-c2ccccc2)c[nH]c1=S	-2.3	42.6	-12.7	x
CCCNC(=O)C[C@H]1CC[C@@H]2[C@H](COc3ccc(NC(=O)CCC)cc3C(=O)N2C)O1	2.1	x	-10.7	x
SMILES	Cneo AK release	SUMO Mot1 rescue	C2C12 statin	Mot1 SUMO dose
Cc1ccc(NS(=O)(=O)c2c(C(=O)N3CCCCCC3)c(C)n(C)c2C)c(Cl)c1	19.4	72.5	12.0	x
O=[N+]([O-])c1ccc(N2CCN(Cc3ccccc3)CC2)s1	1.0	118.0	12.2	x
CC(=O)N(C)C[C@H]1Oc2ncc(/C=C/c3ccccc3)cc2C(=O)N([C@H](C)CO)C[C@@H]1C	2.0	x	0.9	x
Cc1ccc(/C=N/NC(=O)NC23CC4CC(CC(C4)C2)C3)o1	-1.5	742.9*	2.6	-0.6
Cn1nc(C(C)(C)C)c([N+](=O)[O-])c1C(=O)N1CCOCC1	-0.3	10.2	-7.1	x
COc1ccc(CN(C)C[C@@H]2Oc3ccc(NS(=O)(=O)c4ccc(OC)cc4)cc3CC(=O)N([C@H](C)CO)C[C@@H]2C)cc1	-1.7	x	10.5	x

High-throughput results as filed in PubChem.
